Measurements: ChEMBL document CHEMBL1136990, “Design of HIV-1 protease inhibitors with pyrrolidinones and oxazolidinones as novel P1'-ligands to enhance backbone-binding interactions with protease: synthesis, biological evaluation, and protein-ligand X-ray studies” (J Med Chem, 2009)
pEC50, pIC50, pKi: −log10 of the molar value.

Legend:
[1] = Inhibition of HIV protease by fluorescence energy transfer assay; set-up: species or system Human immunodeficiency virus
[2] = system: Human immunodeficiency virus 1; experiment: Antiviral activity against HIV1 LAI in human MT2 cells by MTT assay; assay type: functional, organism-based; details: Human immunodeficiency virus 1, LAI
[3] = system: Human immunodeficiency virus 1; experiment: Antiviral activity against wild type HIV1 isolate ERS104pre infected in PHA-stimulated PBMC assessed as inhibition of p24 […] protein; assay type: functional, organism-based; details: Human immunodeficiency virus 1, isolate ERS104pre
Method in brief: (§1)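 Clinical HIV-1 isolates were tested in PHA-stimulated peripheral blood mononuclear cells as targets, with inhibition of p24 Gag protein production as the end point. Each value was determined in duplicate or triplicate and derived from three independent experiments.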

[4] = system: Human immunodeficiency virus 1; experiment: Antiviral activity against multidrug-resistant HIV1 isolate TM infected in PHA-stimulated PBMC assessed as inhibition of p24 […] protein; assay type: functional, organism-based; details: Human immunodeficiency virus 1, isolate TM; method in brief: as §1
[5] = system: Human immunodeficiency virus 1; experiment: Antiviral activity against multidrug-resistant HIV1 isolate MM infected in PHA-stimulated PBMC assessed as inhibition of p24 […] protein; assay type: functional, organism-based; details: Human immunodeficiency virus 1, isolate MM; method in brief: as §1
[6] = system: Human immunodeficiency virus 1; experiment: Antiviral activity against multidrug-resistant HIV1 isolate C infected in PHA-stimulated PBMC assessed as inhibition of p24 […] protein; assay type: functional, organism-based; details: Human immunodeficiency virus 1, isolate C; method in brief: as §1
[7] = system: Human immunodeficiency virus 1; experiment: Antiviral activity against multidrug-resistant HIV1 isolate G infected in PHA-stimulated PBMC assessed as inhibition of p24 […] protein; assay type: functional, organism-based; details: Human immunodeficiency virus 1, isolate G; method in brief: as §1
[8] = system: Human immunodeficiency virus 1; experiment: Ratio of EC50 for multidrug-resistant HIV1 isolate TM to EC50 for wild type HIV1 isolate ERS104pre; assay type: functional
Method in brief: (§2)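 Fold change is the EC50 against each multidrug-resistant isolate divided by the EC50 against HIV-1ERS104pre. EC50s came from PHA-stimulated PBMC with a p24 Gag production end point, run in duplicate or triplicate across three independent experiments.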

[9] = system: Human immunodeficiency virus 1; experiment: Ratio of EC50 for multidrug-resistant HIV1 isolate MM to EC50 for wild type HIV1 isolate ERS104pre; assay type: functional; method in brief: as §2
[10] = system: Human immunodeficiency virus 1; experiment: Ratio of EC50 for multidrug-resistant HIV1 isolate C to EC50 for wild type HIV1 isolate ERS104pre; assay type: functional; method in brief: as §2
[11] = system: Human immunodeficiency virus 1; experiment: Ratio of EC50 for multidrug-resistant HIV1 isolate G to EC50 for wild type HIV1 isolate ERS104pre; assay type: functional; method in brief: as §2
[12] = system: Human immunodeficiency virus 1; experiment: Antiviral activity against saquinavir-resistant HIV1 NL4-3; assay type: functional, organism-based; details: Human immunodeficiency virus 1, NL4-3
[13] = system: Human immunodeficiency virus 1; experiment: Antiviral activity against amprenavir-resistant HIV1 NL4-3; assay type: functional, organism-based; details: Human immunodeficiency virus 1, NL4-3
[14] = system: Human immunodeficiency virus 1; experiment: Antiviral activity against indinavir-resistant HIV1 NL4-3; assay type: functional, organism-based; details: Human immunodeficiency virus 1, NL4-3
[15] = system: Human immunodeficiency virus 1; experiment: Antiviral activity against nelfinavir-resistant HIV1 NL4-3; assay type: functional, organism-based; details: Human immunodeficiency virus 1, NL4-3
[16] = system: Human immunodeficiency virus 1; experiment: Antiviral activity against ritonavir-resistant HIV1 NL4-3; assay type: functional, organism-based; details: Human immunodeficiency virus 1, NL4-3
[17] = system: Human immunodeficiency virus 1; experiment: Antiviral activity against lopinavir-resistant HIV1 NL4-3; assay type: functional, organism-based; details: Human immunodeficiency virus 1, NL4-3
[18] = system: Human immunodeficiency virus 1; experiment: Antiviral activity against atazanavir-resistant HIV1 NL4-3; assay type: functional, organism-based; details: Human immunodeficiency virus 1, NL4-3

For `Nc1ccc(S(=O)(=O)N(C[C@@H]2CCC(=O)N2)C[C@@H](O)[C@H](Cc2ccccc2)NC(=O)O[C@@H]2C[C@@H]3CCO[C@@H]3C2)cc1`, the pKi [1] was 8.90 and the pIC50 [2] was < 6.00.

Compound `COc1ccc(S(=O)(=O)N(C[C@@H]2CCC(=O)N2)C[C@@H](O)[C@H](Cc2ccccc2)NC(=O)O[C@H]2CO[C@H]3OCC[C@H]32)cc1` has a pKi [1] of 9.07 and a pIC50 [2] of 6.32.

`Nc1ccc(S(=O)(=O)N(C[C@@H]2CCC(=O)N2)C[C@@H](O)[C@H](Cc2ccccc2)NC(=O)O[C@H]2CO[C@H]3OCC[C@H]32)cc1` showed a pKi [1] of 9.55.

`COc1ccc(S(=O)(=O)N(C[C@@H]2CCC(=O)N2)C[C@@H](O)[C@H](Cc2ccccc2)NC(=O)O[C@@H]2C[C@@H]3CCO[C@@H]3C2)cc1` showed a pKi [1] of 9.51 and a pIC50 [2] of 6.64.

For `COc1ccc(S(=O)(=O)N(C[C@H]2CCC(=O)N2)C[C@@H](O)[C@H](Cc2ccccc2)NC(=O)O[C@@H]2C[C@@H]3CCO[C@@H]3C2)cc1`, the pIC50 [2] was 7.59, the pEC50 [3] was 7.55 and the pEC50 [4] was 7.54. The pEC50 [5] was 7.38, the pEC50 [6] was 7.64 and the pEC50 [7] was 7.57. The “Ratio EC50” value [8] was 1, the “Ratio EC50” value [9] was 2 and the “Ratio EC50” value [10] was 1. For the same compound, the “Ratio EC50” value [11] was 1, the pEC50 [12] was 7.44 and the pEC50 [13] was 7.44. It also gave a pEC50 [14] of 7.44, a pEC50 [15] of 7.44 and a pEC50 [16] of 7.44. For the same compound, the pEC50 [17] was 7.44 and the pEC50 [18] was 7.44.

`Nc1ccc(S(=O)(=O)N(C[C@H]2CCC(=O)N2)C[C@@H](O)[C@H](Cc2ccccc2)NC(=O)O[C@@H]2C[C@@H]3CCO[C@@H]3C2)cc1` gave a pKi [1] of 9.51 and a pIC50 [2] of 6.22.

Work on `CC(C)CN(C[C@@H](O)[C@H](Cc1ccccc1)NC(=O)O[C@H]1CCOC1)S(=O)(=O)c1ccc(N)cc1` yielded a pEC50 [3] of 7.60, a pEC50 [4] of 6.60 and a pEC50 [5] of 6.49. The pEC50 [6] was 6.46, the pEC50 [7] was 6.48 and the “Ratio EC50” value [8] was 10. The “Ratio EC50” value [9] was 13, the “Ratio EC50” value [10] was 14 and the “Ratio EC50” value [11] was 13.

`COc1ccc(S(=O)(=O)N(C[C@H]2CCC(=O)N2)C[C@@H](O)[C@H](Cc2ccccc2)NC(=O)O[C@H]2CO[C@H]3OCC[C@H]32)cc1` showed a pKi [1] of 9.92 and a pIC50 [2] of 6.60.

`COc1ccc(S(=O)(=O)N(C[C@H]2COC(=O)N2)C[C@@H](O)[C@H](Cc2ccccc2)NC(=O)O[C@H]2CO[C@H]3OCC[C@H]32)cc1` showed a pKi [1] of 10.46 and a pIC50 [2] of 6.51.

Compound `COc1ccc(S(=O)(=O)N(C[C@@H]2COC(=O)N2)C[C@@H](O)[C@H](Cc2ccccc2)NC(=O)O[C@H]2CO[C@H]3OCC[C@H]32)cc1` has a pKi [1] of 9.55 and a pIC50 [2] of 6.32.

For `Nc1ccc(S(=O)(=O)N(C[C@H]2COC(=O)N2)C[C@@H](O)[C@H](Cc2ccccc2)NC(=O)O[C@H]2CO[C@H]3OCC[C@H]32)cc1`, the pKi [1] was 9.62 and the pIC50 [2] was < 6.00.

For `Nc1ccc(S(=O)(=O)N(C[C@H]2CCC(=O)N2)C[C@@H](O)[C@H](Cc2ccccc2)NC(=O)O[C@H]2CO[C@H]3OCC[C@H]32)cc1`, the pKi [1] was 9.07 and the pIC50 [2] was < 6.00.

With `Nc1ccc(S(=O)(=O)N(C[C@@H]2COC(=O)N2)C[C@@H](O)[C@H](Cc2ccccc2)NC(=O)O[C@H]2CO[C@H]3OCC[C@H]32)cc1` the pKi [1] was 9.51.

In the case of `CC(C)(C)NC(=O)[C@@H]1CN(Cc2cccnc2)CCN1C[C@@H](O)C[C@@H](Cc1ccccc1)C(=O)N[C@H]1c2ccccc2C[C@H]1O.O`, the pEC50 [3] was 7.55, the pEC50 [4] was < 6.00 and the pEC50 [5] was < 6.00. For the same compound, the pEC50 [6] was < 6.00, the pEC50 [7] was 6.54 and the “Ratio EC50” value [8] was >36. For the same compound, the “Ratio EC50” value [9] was >36, the “Ratio EC50” value [10] was >36 and the “Ratio EC50” value [11] was 10.
